# Bioassay records deposited in PubChem by several laboratories.
# NALP3 yeast inh – NALP3 inhibition in yeast; inhibition, % at 10 µM; actives 0.39% (n = 330,000); Yeast reconstituted NLRP3/ASC/caspase-1, beta-gal luminescence, 24 h;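 active = inhibition of 50% or more; inactive = inhibition below 50%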;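 note: plate controls were induced DMSO wells for no effect and uninduced yeast grown without galactose for full effect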
# VIM-2 inhibitor – blocks Pseudomonas aeruginosa VIM-2 metallo-beta-lactamase | actives 0.89% (n = 290,000) | AID 1527 | inhibition, % at 5.6 µM | purified VIM-2, nitrocefin hydrolysis, epi-absorbance fluorescence;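 active = inhibition above the mean of all tested compounds plus 3 SD, cutoff set per screening run, cut at about 7.5% in these data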;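 note: red hydrolysis product quenches plate fluorescence so inhibitors raise well fluorescence; 0% = enzyme with DMSO and 100% = DMSO without enzyme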
# NALP1 inh – inhibitors of NALP1 inflammasome in yeast; S. cerevisiae NALP1/ASC/caspase-1 growth, X-gal OD620, 72 h; inhibition, % at 10 µM; actives 0.61% (n = 280,000); AID 2071; in the data active = inhibition mostly above about 24%, no sharp cut-off; inactive = mostly below about 32%
# SUMO Mot1 rescue – inhibitors of SUMOylation pathway: yeast Mot1-301 growth rescue | S. cerevisiae Mot1-301 growth rescue, ATP luminescence, 38.5C; percent above DMSO median, 100 means doubled | growth rescue, % at 18.8 µM | actives 1% (n = 320,000);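 active = every valid replicate shows activation above 250% relative to neutral control wells; inactive = the rest, any valid replicate at or below 250%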;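 note: OY570 slx delta 5 strain wells were the positive control but not used for scaling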
# IMP-1 inhibitor – inhibitors of Pseudomonas aeruginosa IMP-1 metallo-beta-lactamase; purified IMP-1, nitrocefin hydrolysis, epi-absorbance fluorescence; inhibition, % at 5.6 µM; actives 0.45% (n = 290,000);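 active = inhibition above the mean plus 3 SD of all compounds in the same screening run, cut at about 4.5% in these data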;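 note: 0% = IMP-1 with DMSO and 100% = DMSO wells lacking enzyme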
#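 Assay system: purified IMP-1; Quantity: IMP-1 0.2 nM before substrate addition; Medium: HEPES buffer pH 7.1 with ZnSO4 and Brij 35; Incubation: 15 min enzyme–compound preincubation, then 25 min nitrocefin reaction, 25 °C; Signal: fluorescence quenching readout, ex 480/em 530 nm; Controls: DMSO with and without IMP-1; Repeats: singlicate testing.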
# PolyA inhibitor – inhibitors of polyadenylation in S. cerevisiae; S. cerevisiae SKY197-pL101 polyadenylation reporter, beta-gal luminescence; efflux-impaired pdr1/pdr3 knockout yeast; score 100 = 6 SD above DMSO; activity score, % at 12 µM; actives 0.02% (n = 300,000);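 active = lowest replicate activity score at least 50, where 100 means six control SD above control mean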;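 note: yeast exposed to compound for 9 h at 30 °C; higher score means more reporter readthrough which indicates perturbed polyadenylation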
# Mot1 SUMO dose – inhibits SUMO pathway, affecting Mot1-301 yeast growth; growth activity, percent, % at 42 µM; 2,300 tested, under 10 active; shares compounds with SUMO Mot1 rescue; AID 493004; S. cerevisiae Mot1-301 galactose growth, ATP luminescence, 24 h; -100 = growth of slx-deleted rescue strain;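 active = Signal drops as the depositor expects, and the fitted half-maximal dose is no more than ten times the top valid tested dose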;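 note: more negative values mean stronger growth rescue toward the control strain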
# Active calls of the source: *; · = no result given; + = active, no number. A selection: hits, their analogues and other compounds. The true share with any hit is near 2.9%.
SMILES,NALP3 yeast inh,VIM-2 inhibitor,NALP1 inh,SUMO Mot1 rescue,IMP-1 inhibitor,PolyA inhibitor,Mot1 SUMO dose
Cc1ccnc(NC(=O)CNC(=O)c2ccc(Br)o2)c1,6,·,·,493*,·,3,0
O=C(CN1C(=O)NC2(CCCC2)C1=O)Nc1nc2ccccc2[nH]1,25,·,·,553*,·,-3,0
COc1ccc(CC(=O)Nc2cccc(-c3ccc4nnc(C)n4n3)c2)cc1,-8,4,2,0,-3,0,·
O=C(O)CN1C(=O)c2cccc3c(Br)ccc1c23,7,0,-7,4,-2,18,·
CC(C)C(NC(=O)c1ccc(C(C)(C)C)cc1)C(=O)NCc1ccccn1 (stereo unspecified),8,·,·,16,·,·,·
CC(=O)c1cccc(NC(=O)C(C)OC(=O)c2cccc(-n3cnnn3)c2)c1 (stereo unspecified),4,·,·,-17,·,2,·
CC1CCCN(S(=O)(=O)c2ccc(NC(=O)[C@@H]3CCCN3C(=O)c3cccs3)cc2)C1 (stereo partly specified),0,·,·,-7,·,·,·
CC[C@@H]1C/C=C\Cc2ccccc2[C@H](C(=O)C[C@@H](O)CC(C)=O)OC1=O,-10,·,·,497*,·,·,-1
O=C1C2C3C=CC(C3)C2C(=O)N1Nc1ccc([N+](=O)[O-])cc1[N+](=O)[O-] (stereo unspecified),28,-2,4,-5,-3,16,·
CCN(CC(=O)NC1CCS(=O)(=O)C1)C(=O)c1cc(OC)c(OC)c(OC)c1 (stereo unspecified),4,·,·,16,·,·,·
CNS(=O)(=O)c1cccc(C(=O)OCC(=O)Nc2ccc(OC)cc2[N+](=O)[O-])c1,22,-1,-18,810*,-2,7,0
CCOC(=O)C(C)CC(C)C(=O)N1CCOCCOCCN(C(=O)C(C)CC(C)C(=O)OCC)CCOCC1 (stereo unspecified),-7,-1,-17,-15,-1,-12,·
CC(=O)c1ccc(OCCCC(=O)Nc2cccc(S(=O)(=O)N3CCCCC3)c2)cc1,9,·,·,11,·,·,·
CCc1nnc(NC(=O)CN2CCN(Cc3ccccc3Cl)CC2)s1,19,-1,·,4,-4,-7,·
COc1ccc(Cc2nc3ccc(C(=O)NCc4cc(C)no4)cc3o2)cc1OC,8,-2,-3,-7,-2,-12,·
C=CCN1C(=O)/C(=C2/Sc3ccc(OC)cc3N2C)SC1=Nc1ccccc1,11,-2,-8,+,-2,1,0
Clc1ccc(CONc2ncnc3nonc23)c(Cl)c1,34,-2,0,+,0,·,-2
Cc1cccc(Cn2c(C(=O)OC(C)C)cc3c2ccn3C)c1,15,-2,14,+,-5,-25,1
CC(C)c1c(C(=O)N/N=C/C=C/c2ccccc2)nnn1-c1nonc1N,0,-7,0,10,-2,-1,·
COc1cc(S(=O)(=O)N2CCN(c3ccccc3)CC2)ccc1F,4,-4,-3,647*,-2,-10,0
CC1(C)Cc2c(sc3ncnc(N)c23)CO1,16,0,-6,-1,1,14,·
COc1cc(/C=C2/C(=O)NN(c3ccc(F)cc3)C2=O)cc(Cl)c1O,5,-6,20,-1,-7,-5,·
Cc1ccc(NC(=O)Cn2sc3nc(C)cc(C)c3c2=O)c(Cl)c1,18,-3,-19,559*,-6,-7,0
CCNc1nc(NCC)nc(OCCOC(=O)c2ccccc2)n1,7,1,16,-11,-1,-5,·
COCCCNC(=O)c1cc2cc([N+](=O)[O-])cc(OC)c2oc1=O,4,2,-29,406*,1,14,1
SMILES,NALP3 yeast inh,VIM-2 inhibitor,NALP1 inh,SUMO Mot1 rescue,IMP-1 inhibitor,PolyA inhibitor,Mot1 SUMO dose
C=CCn1c(SCc2ccccc2Cl)nnc1-c1sc2nc(C)cc(C)c2c1N,14,-2,4,106,-4,-2,·
O=c1[nH]nc(Cc2ccc(-c3ccccc3Cl)o2)c2ccccc12,8,0,32,360*,-2,-29,0
CCn1c(SCC(=O)NC2CCCCC2)nnc1C(C)NC(=O)c1ccccc1F (stereo unspecified),5,2,31,+,0,-5,1
COc1ccccc1N1C(=O)c2ccccc2NC1C(OC)OC (stereo unspecified),-12,-1,-15,+,-5,21,0
Cc1ccc(C(C)C)c(OCC(=O)NN=C2CCCC(=O)C2)c1,18,·,·,2,·,·,·
CC(=O)Nc1ccccc1-c1ccc(C)o1,-1,-1,6,-4,-3,14,·
Cc1csc(CNc2ncnc3ccc(-c4ccccc4Cl)cc23)c1,9,·,·,+,·,·,-1
OC(CN1CCN(c2ccccc2Cl)CC1)c1ccccc1 (stereo unspecified),9,-2,12,50,-3,-5,·
Cc1c(Cl)cccc1NC(=O)COC(=O)c1ccc(CN2CCCC2=O)cc1,13,·,·,2,·,·,·
CCCCCCCCc1nc(SCC(C)=O)n[nH]1,25,-4,·,699*,-4,4,-1
COc1ccc(N2CCN(S(=O)(=O)CCNC(=O)COc3cccc(OC)c3)CC2)cc1,23,-5,14,-1,-2,2,·
CC(C)C(O)(C(=O)NNc1ccccc1)C(C)C,17,-3,-1,583*,-4,-12,1
O=C(CSC1=NS(=O)(=O)c2ccccc2N1)Nc1nccs1,7,·,·,2,·,-24,·
Cc1ccc(NS(=O)(=O)c2ccc3[nH]c(=O)[nH]c3c2)c(C)c1,13,-1,1,4,-4,-7,·
CCN(CC)c1nc2c(c(=O)[nH]c(=O)n2C)n1CCOc1ccccc1,11,1,23,710*,-3,-1,0
COc1ccc(OC)c(N(CC(=O)N2CCCC2)S(=O)(=O)c2ccccc2)c1,21,2,10,469*,0,1,1
Cc1c(NC(=O)CN2C(=O)NC(C)(c3ccc(OC(F)F)cc3)C2=O)c(=O)n(-c2ccccc2)n1C (stereo unspecified),4,·,·,379*,·,3,1
CCCOC(=O)c1c(NC(=O)/C=C/c2cnn(C)c2C)sc(C(=O)OC)c1C,10,-1,19,+,-1,1,0
Cc1cccc(C)c1NC(=O)CCc1nnc2ccc(N3CCCC3)nn12,4,-2,-12,-3,-2,2,·
